Sampled rows, rich in hits. Any-hit rate of the full collection: about 3.7%.
KCNQ1 block – blocks the human KCNQ1 potassium channel | hit rate 1.3% among 310,000 | B-score at 10 µM | P51787 | CHO-K1 KCNQ1, FluxOR thallium flux fluorescence; hits give high values;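 active = compounds whose thallium flux B-score, printed positive for inhibition, exceeds three library SD while starting fluorescence stays within three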;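 also: channel opened by potassium depolarization with thallium stimulus after 20 min compound exposure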
hERG rescue – shields human hERG channel from block by proarrhythmic agents; AID 1511; CHO-hERG, FluxOR thallium flux, dofetilide IC70 present; hit rate 0.51% among 310,000; activation (rescue from dofetilide block), less the hit threshold, % at 10 µM; Q12809;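 active = activation above the mean of controls blocked by dofetilide plus 5 SD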;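 also: thallium influx through hERG after potassium depolarization seen as dye fluorescence rise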
Kir21 block – blocks the mouse Kir2.1 inward-rectifier potassium channel. P35561. HEK293-Kir2.1, FluxOR thallium flux fluorescence; hits give low values. B-score at 10 µM. hit rate 0.85% among 310,000;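 active = fluorescence ratio B-score at or below minus 3 SD of library scores, with starting-brightness B-score within 2 SD, cut at about -4.2 in these data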;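 also: channel flux triggered by added potassium and thallium sulfate stimulus; B-score of peak minus minimum fluorescence over baseline after thallium stimulus; more negative B-score means stronger Kir2.1 block with less thallium influx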
Target sequence (P35561 whole entry, looked up): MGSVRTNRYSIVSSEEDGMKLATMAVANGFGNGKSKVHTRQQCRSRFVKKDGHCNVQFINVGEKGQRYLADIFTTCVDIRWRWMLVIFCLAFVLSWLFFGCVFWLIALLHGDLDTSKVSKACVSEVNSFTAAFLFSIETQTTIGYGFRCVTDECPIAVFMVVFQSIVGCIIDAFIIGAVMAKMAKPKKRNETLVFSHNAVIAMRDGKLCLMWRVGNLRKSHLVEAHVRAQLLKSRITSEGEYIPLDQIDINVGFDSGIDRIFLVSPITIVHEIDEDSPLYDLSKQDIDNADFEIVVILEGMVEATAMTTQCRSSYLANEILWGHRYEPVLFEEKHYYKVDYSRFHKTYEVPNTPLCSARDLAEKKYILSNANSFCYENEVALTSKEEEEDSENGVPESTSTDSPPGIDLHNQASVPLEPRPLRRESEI
KCNK3 block – human KCNK3 channel inhibition, primary screen. O14649. AID 602410. CHO-KCNK3 thallium flux, FluxOR fluorescence; hits give low values. hit rate 0.84% among 340,000. B-score at 10 µM;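 active = B-score under library mean minus 4 SD, starting fluorescence ratio at most library mean plus 5 SD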;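 also: more negative B-score means stronger inhibition of thallium flux through KCNK3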
KCNK9 inh – human KCNK9 channel inhibition. Q9NPC2. HEK293 KCNK9, FluxOR thallium flux fluorescence; hits give low values. B-score at 10 µM. hit rate 1.2% among 310,000. AID 488922;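 active = ratio B-score over 3 SD below the library mean, with starting fluorescence within 5 SD of its mean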;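 also: negative B-score means less thallium flux so channel inhibition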
KCNQ1 act – human KCNQ1 channel potentiation or activation; CHO-K1 KCNQ1, thallium flux FluxOR fluorescence; hits give high values; hit rate 0.35% among 310,000; P51787; AID 2648; B-score at 10 µM;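 active = fluorescence ratio B-score, a plate-corrected score, at least three library SD, with initial intensity B-score within 5 SD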
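assay system = CHO-K1 cells stably expressing KCNQ1 | medium = assay buffer, equal DMSO in all wells | timing = 37 °C overnight plating, 90-min dark dye load, 20-min compound pretreatment | measured by = kinetic FluxOR thallium fluorescence, 10-s 1-Hz baseline, 110-s post-stimulus read | measure = fluorescence change relative to baseline, converted to B score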
KCNQ1 inh valid – human KCNQ1 channel inhibition, validation assay; hit rate 93% among 1,600; inhibition, % at 10 µM; shares compounds with KCNQ1 block; KCNQ1 cell line, FluxOR thallium flux fluorescence; AID 588353;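 active = primary screen active, with duplicate mean exceeding buffer control mean plus 3 SD of buffer wells, cut at about 28% in these data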;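 also: 0% = buffer control ratio and 100% = XE991 inhibitor control ratio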
CHO KCNQ1 ctr – counter-screen for KCNQ1 inhibitors: effect in parental CHO cells; parental CHO-K1, FluxOR thallium flux fluorescence ratio; hits give low values; zero means no signal rise above baseline; shares compounds with KCNQ1 block; hit rate 21% among 1,600; AID 588366; fluorescence ratio (Tl flux) at 10 µM;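 active = mean of duplicate thallium-flux fluorescence ratios in parental host cells more than 5 SD below the buffer control mean, cut at about 0.38 in these data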;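 also: ratio is peak minus minimum fluorescence divided by baseline fluorescence; actives read low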
KCNQ1 APC inh – human KCNQ1 inhibition validated by electrophysiology. shares compounds with KCNQ1 block. KCNQ1-CHO cells, automated patch clamp current. hit rate 20% among 490. calls only at 10 µM;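 active = KCNQ1 current drop exceeding 3 SD of negative control wells, seen in both duplicate runs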;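 also: steady state current during a 2 s step from -80 to +40 mV; negative values mean current inhibition and positive values mean potentiation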
KCNQ2 inh – selectivity of KCNQ1 inhibitors: inhibition of rat KCNQ2 channel. shares compounds with KCNQ1 block. KCNQ2 cells, FluxOR thallium flux fluorescence. inhibition, % at 10 µM. hit rate 71% among 1,600. AID 651746;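 active = mean percent inhibition of the KCNQ2 thallium signal more than 5 SD above the buffer-only control wells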;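 also: KCNQ2 expressed in CHO cells; 0% = buffer control wells and 100% = XE-991 inhibitor control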
KCNQ1 KCNE1 spec – KCNQ1 inhibitor that also blocks human KCNQ1/KCNE1 channel; hit rate 77% among 1,600; KCNQ1/KCNE1 cells, FluxOR thallium flux fluorescence; shares compounds with KCNQ1 block; inhibition, % at 10 µM;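 active = mean percent inhibition of duplicate wells above the buffer-only control mean plus 3 SD of those controls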;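 also: 0% = buffer only wells and 100% = XE-991 inhibitor control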
An asterisk follows results filed as active; i = inactive; / = not tested or not shown; + = active, no number.

SMILES	KCNQ1 block	hERG rescue	Kir21 block	KCNK3 block	KCNK9 inh	KCNQ1 act	KCNQ1 inh valid	CHO KCNQ1 ctr	KCNQ2 inh	KCNQ1 KCNE1 spec	others
Oc1ccccc1C1=NN(c2ccccc2)C(c2ccc(F)cc2)C1 (centres undefined)	i	-5	2.5	i	i	i	/	/	/	/
O=c1ccc2c(-c3ccccc3)c3ccc(O)cc3oc-2c1	24*	-50	-16	i	i	i	+	0*	i	i
COc1ccccc1NC(=O)CSc1nc2ccccc2nc1N1CC(C)OC(C)C1 (centres undefined)	8*	-12	0.83	i	i	i	86*	0.45	106%*	118%*
Cc1[nH]n(-c2ccc(Cl)cc2)c(=O)c1C(=O)c1ccccc1	i	-8	0.97	i	i	i	/	/	/	/
CCOC(=O)Cc1c(Sc2ccccc2)c2ccccc2n1C	7*	-3	0.04	i	-8*	i	94*	0.47	88%*	114%*	KCNQ1 APC inh=i
CCCCNC(=O)CCSc1ccc(C)cc1	i	-4	-0.57	i	i	i	/	/	/	/
CC(Sc1nnnn1-c1cccc(F)c1)C(=O)NC1CCCC1 (centres undefined)	/	/	/	i	/	/	/	/	/	/
Cc1cccc(C)c1-n1nnnc1C1(Nc2ccccc2)CCCCC1	7*	-14	0.01	i	-7.7*	i	109*	0.36*	109%*	130%*
CC(=O)Nc1ccc(S(=O)(=O)NCc2nc(-c3ccccc3Cl)no2)cc1	i	-8	-1.1	i	i	i	/	/	/	/
Cc1ccc(C(=O)NCCOc2ccc(Cl)cc2)cc1	i	-1	0.7	i	i	i	/	/	/	/
Cc1ccc(S(=O)(=O)Nc2ccccc2CNc2ccc(Br)cn2)cc1	7*	-20	-2.6	i	-7.6*	i	109*	0.37*	103%*	152%*
CCc1cc(C(=O)Nc2cc(S(=O)(=O)N(CC)CC)ccc2N2CCN(C)CC2)sc1C	i	-14	0.6	i	i	i	/	/	/	/
Cc1ccc(NC(=S)Nc2ccc(OC(F)F)c(Cl)c2)cc1F	14*	-34	0.39	i	i	i	88*	0.49	i	i	KCNQ1 APC inh=i
O=C(NC1CCCC1)c1cc(S(=O)(=O)N2CCCC2)ccc1Cl	i	-9	-0.39	i	i	i	/	/	/	/
CCn1c(=O)c2cc(C(=O)N(C)c3ccc(OC)cc3OC)sc2c2ccccc21	i	-10	0.69	i	i	i	/	/	/	/
Cc1cc(C(=O)NC2CCCc3c2cnn3-c2cccc(C)c2C)n(C)n1 (centres undefined)	16*	-20	0.02	i	i	i	84*	0.5	60%*	46%*
OCC1(Cc2ccccc2)CCN(C2CCN(c3ccc(F)c(F)c3)CC2)CC1	i	-17	0.56	i	i	i	/	/	/	/
CCOC(=O)C1=C(CC)Nc2ccccc2N=C1NC(=O)Nc1ccc(Cl)c(Cl)c1	11*	-4	1.9	i	-6.9*	i	116*	0.52	i	i	KCNQ1 APC inh=i
COC(=O)c1cc(S(=O)(=O)NC2CCCCC2)cn1C	i	2	1.4	i	i	i	/	/	/	/
CC(=O)Nc1ccc(S(=O)(=O)Nc2nc3ccccc3s2)cc1	i	-10	-1.4	i	i	i	/	/	/	/
O=C(Cc1ccccc1Cl)Nc1cccc(S(=O)(=O)N2CCCCCC2)c1	/	/	/	i	/	/	/	/	/	/
CC(C)CCN1C(=O)c2cccc3c(N)ccc(c23)C1=O	24*	-42	-16	i	i	i	+	0.0055*	i	i
C/C(=N\NC(=S)NCc1ccccc1)c1ccccc1	i	-10	0.44	i	i	i	/	/	/	/
COC(=O)c1c(C)oc2ccc(N(C(=O)c3ccncc3)S(=O)(=O)c3ccc4ccccc4c3)cc12	8*	-10	0.32	i	i	i	136*	0.4	110%*	140%*
N#CC1=C(SCC(=O)c2ccc(Cl)cc2)NC2=C(C(=O)CCC2)C1c1ccco1 (centres undefined)	i	-16	1.3	i	i	i	/	/	/	/
SMILES	KCNQ1 block	hERG rescue	Kir21 block	KCNK3 block	KCNK9 inh	KCNQ1 act	KCNQ1 inh valid	CHO KCNQ1 ctr	KCNQ2 inh	KCNQ1 KCNE1 spec	others
COc1cccc(C2C(=O)N(C3CCCCC3)CC(=O)N2Cc2ccc(F)cc2)c1 (centres undefined)	6*	-19	-0.09	i	i	i	54*	0.45	93%*	42%*
CCN=C(NCC)SC1CC(=O)N(c2cccc(OC)c2)C1=O (centres undefined)	11*	-23	1	i	i	i	64*	0.44	71%*	62%*
Cc1cccc(NC(=O)COc2ccccc2C(=O)NC(C)c2ccccc2)c1 (centres undefined)	7*	-7	0.02	i	i	i	130*	0.4	i	190%*
COC(=O)CCS(=O)(=O)c1nc(-c2ccccc2)cc(C(F)(F)F)n1	8*	-16	-4.6*	i	i	i	26*	0.46	80%*	62%*
CCc1cc(C(=O)Nc2cc(S(=O)(=O)N3CCOCC3)ccc2N2CCN(CC)CC2)sc1C	/	/	/	i	/	/	/	/	/	/
c1coc(CNc2nc(N3CCCCC3)nc3ccccc23)c1	9*	-16	-4.6*	i	i	i	60*	0.38*	72%*	62%*
O=C(NC(c1cccnc1)C(F)(F)F)c1cc(COc2ccc3c(c2)CCCC3)on1 (centres undefined)	16*	-16	-0.63	i	i	i	138*	0.36*	118%*	+
CC(C)C(=O)NC(=S)Nc1ccc(S(=O)(=O)N(C)Cc2ccccc2)cc1	11*	-9	-0.29	i	i	i	117*	0.42	104%*	196%*	KCNQ1 APC inh=i
CCCc1cc(C(=O)N2CCN(C(c3ccccc3)c3ccccc3)CC2)no1	10*	-11	-0.68	i	i	i	126*	0.4	106%*	162%*	KCNQ1 APC inh=i
COc1cc(/C=C/c2nnc3c4ccccc4ncn23)cc(OC)c1OC	6*	-5	-0.88	i	i	i	44*	0.54	60%*	34%*
CCCCC(=O)O[C@H]1CC[C@H]2[C@@H]3CCc4cc(O)ccc4[C@H]3CC[C@]12C	6*	-5	0.01	i	i	i	72*	0.44	63%*	100%*
Cc1ccsc1C(=O)OCc1csc(-c2ccccc2)n1	7*	-12	0.93	i	-7.8*	i	146*	0.41	127%*	+	KCNQ1 APC inh=i

Screening data: PubChem BioAssay, Johns Hopkins Ion Channel Center
